Test results taken from the M2OR odorant receptor database.

What was measured:
Conditions in all cases: stereoisomer not certain
[1] = system: T1, A0A140T8K4
T1 sequence (whole entry): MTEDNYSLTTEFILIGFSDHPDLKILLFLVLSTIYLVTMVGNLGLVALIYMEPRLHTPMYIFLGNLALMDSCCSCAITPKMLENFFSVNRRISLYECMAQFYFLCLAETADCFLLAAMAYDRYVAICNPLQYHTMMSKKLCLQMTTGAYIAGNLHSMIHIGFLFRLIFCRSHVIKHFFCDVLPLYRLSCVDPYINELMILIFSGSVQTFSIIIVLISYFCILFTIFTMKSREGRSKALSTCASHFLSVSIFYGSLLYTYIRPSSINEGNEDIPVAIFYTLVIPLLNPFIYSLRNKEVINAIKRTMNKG
How it was run: (§1)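 Values were gathered from published papers (main text and supplementary material), with extra details requested from the original authors when needed, and checked for typos and inconsistencies. Each receptor–molecule pair is called responsive (active) if the original authors judged the measured signal statistically different from baseline, and non-responsive (inactive) otherwise. Assay methods varied by source, often transient mammalian cell-line luciferase assays. Recorded details include cell line, G-protein, co-transfected protein and tags.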

[2] = system: T2, A0A1L1SVG7
T2 sequence (whole entry): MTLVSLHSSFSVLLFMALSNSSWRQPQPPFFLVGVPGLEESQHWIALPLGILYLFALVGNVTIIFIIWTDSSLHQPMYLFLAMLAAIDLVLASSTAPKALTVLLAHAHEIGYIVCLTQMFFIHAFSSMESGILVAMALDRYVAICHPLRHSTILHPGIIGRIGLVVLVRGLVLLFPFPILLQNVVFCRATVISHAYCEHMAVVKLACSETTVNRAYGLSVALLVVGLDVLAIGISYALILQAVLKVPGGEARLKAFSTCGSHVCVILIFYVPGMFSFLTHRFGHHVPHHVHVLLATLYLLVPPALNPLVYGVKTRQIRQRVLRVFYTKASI
How it was run: as §1

[3] = system: T3, A0A140T8K0
T3 sequence (whole entry): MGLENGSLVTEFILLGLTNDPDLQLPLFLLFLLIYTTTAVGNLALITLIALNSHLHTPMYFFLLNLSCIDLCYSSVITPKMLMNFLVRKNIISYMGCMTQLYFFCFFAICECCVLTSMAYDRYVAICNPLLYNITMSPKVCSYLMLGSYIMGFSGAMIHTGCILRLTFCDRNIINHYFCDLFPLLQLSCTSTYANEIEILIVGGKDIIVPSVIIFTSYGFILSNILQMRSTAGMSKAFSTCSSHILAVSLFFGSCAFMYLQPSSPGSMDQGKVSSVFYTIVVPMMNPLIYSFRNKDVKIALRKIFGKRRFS
How it was run: as §1

[4] = system: O10A2 H43R H207R K258T
How it was run: as §1

[5] = system: O10A3 C8G
O10A3 C8G, sequence (as listed by the source): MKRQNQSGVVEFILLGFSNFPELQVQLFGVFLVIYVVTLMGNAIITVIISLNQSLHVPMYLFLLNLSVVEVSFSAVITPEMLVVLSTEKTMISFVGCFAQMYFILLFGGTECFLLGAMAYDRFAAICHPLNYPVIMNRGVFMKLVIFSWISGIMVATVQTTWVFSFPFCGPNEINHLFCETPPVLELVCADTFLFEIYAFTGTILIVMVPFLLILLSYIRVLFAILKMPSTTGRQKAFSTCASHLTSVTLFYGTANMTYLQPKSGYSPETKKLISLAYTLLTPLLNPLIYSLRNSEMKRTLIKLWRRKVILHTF
How it was run: as §1

[6] = system: O10A6
O10A6, sequence (as listed by the source): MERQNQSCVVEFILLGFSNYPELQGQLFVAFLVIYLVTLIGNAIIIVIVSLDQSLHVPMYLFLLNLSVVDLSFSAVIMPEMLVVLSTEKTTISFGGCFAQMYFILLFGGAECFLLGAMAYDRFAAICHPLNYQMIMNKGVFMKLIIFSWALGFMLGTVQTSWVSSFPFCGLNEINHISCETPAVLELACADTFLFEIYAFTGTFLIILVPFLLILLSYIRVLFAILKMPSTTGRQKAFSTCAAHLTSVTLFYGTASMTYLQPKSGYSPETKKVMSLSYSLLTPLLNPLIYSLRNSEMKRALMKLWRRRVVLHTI
How it was run: as §1

[7] = system: O10AD G65C
O10AD G65C, sequence (as listed by the source, stated change not applied): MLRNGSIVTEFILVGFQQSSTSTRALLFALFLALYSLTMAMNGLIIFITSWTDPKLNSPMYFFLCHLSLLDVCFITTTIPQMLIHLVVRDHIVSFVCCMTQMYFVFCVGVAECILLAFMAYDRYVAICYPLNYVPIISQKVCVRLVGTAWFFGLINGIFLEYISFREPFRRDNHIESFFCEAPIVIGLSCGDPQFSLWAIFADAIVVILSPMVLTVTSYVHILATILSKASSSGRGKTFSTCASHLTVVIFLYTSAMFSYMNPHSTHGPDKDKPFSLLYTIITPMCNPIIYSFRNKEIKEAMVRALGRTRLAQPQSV
How it was run: as §1

[8] = system: O10D3 V134A R197K
How it was run: as §1

[9] = system: O10G4 L24P V195E
How it was run: as §1

[10] = system: O10G7 A18V P19Q G20A
How it was run: as §1

SMILES: CCC1CCC(=O)O1 (centres undefined)
- odorant receptor agonist call [1]: inactive
- odorant receptor agonist call [2]: inactive

SMILES: COc1ccc(C=O)cc1
- odorant receptor agonist call [3]: inactive

SMILES: O=Cc1ccc2c(c1)OCO2
- odorant receptor agonist call [3]: inactive

SMILES: C=CCc1ccccc1
- odorant receptor agonist call [1]: inactive
- odorant receptor agonist call [2]: inactive

SMILES: C=C(C)C1CC=C(C=O)CC1 (centres undefined)
- odorant receptor agonist call [3]: inactive

SMILES: Oc1ccccc1Br
- odorant receptor agonist call [3]: inactive

SMILES: C=CCOC(=O)Cc1ccccc1
- odorant receptor agonist call [3]: inactive
- odorant receptor agonist call [1]: inactive
- odorant receptor agonist call [2]: inactive
- odorant receptor agonist call [4]: inactive
- odorant receptor agonist call [5]: inactive
- odorant receptor agonist call [6]: inactive
- odorant receptor agonist call [7]: inactive
- odorant receptor agonist call [8]: inactive
- odorant receptor agonist call [9]: inactive
- odorant receptor agonist call [10]: inactive

SMILES: O=Cc1ccccc1
- odorant receptor agonist call [3]: inactive

SMILES: Cc1ccc(OC(=O)Cc2ccccc2)cc1
- odorant receptor agonist call [3]: inactive

SMILES: CSSC
- odorant receptor agonist call [3]: inactive

SMILES: CCCCC(Br)C(=O)O (centres undefined)
- odorant receptor agonist call [3]: inactive

SMILES: CCCCCCC(Br)C(=O)O (centres undefined)
- odorant receptor agonist call [3]: inactive

SMILES: OCc1ccc2c(c1)OCO2
- odorant receptor agonist call [3]: inactive

SMILES: O=CC=Cc1ccccc1
- odorant receptor agonist call [3]: inactive

SMILES: O=c1cc(O)c2ccccc2o1
- odorant receptor agonist call [3]: inactive
- odorant receptor agonist call [1]: inactive
- odorant receptor agonist call [2]: inactive

SMILES: CC(C=O)Cc1ccc2c(c1)OCO2 (centres undefined)
- odorant receptor agonist call [3]: inactive
